Experimental data published in ChEMBL document CHEMBL1649420, “Identifying chelators for metalloprotein inhibitors using a fragment-based approach” (J Med Chem, 2011).

Experiments:
[1] = target: T1, 72 kDa type IV collagenase (Homo sapiens, UniProt P08253); conditions: at 1 mM
Target sequence in this assay (P08253 110-660 limits assumed): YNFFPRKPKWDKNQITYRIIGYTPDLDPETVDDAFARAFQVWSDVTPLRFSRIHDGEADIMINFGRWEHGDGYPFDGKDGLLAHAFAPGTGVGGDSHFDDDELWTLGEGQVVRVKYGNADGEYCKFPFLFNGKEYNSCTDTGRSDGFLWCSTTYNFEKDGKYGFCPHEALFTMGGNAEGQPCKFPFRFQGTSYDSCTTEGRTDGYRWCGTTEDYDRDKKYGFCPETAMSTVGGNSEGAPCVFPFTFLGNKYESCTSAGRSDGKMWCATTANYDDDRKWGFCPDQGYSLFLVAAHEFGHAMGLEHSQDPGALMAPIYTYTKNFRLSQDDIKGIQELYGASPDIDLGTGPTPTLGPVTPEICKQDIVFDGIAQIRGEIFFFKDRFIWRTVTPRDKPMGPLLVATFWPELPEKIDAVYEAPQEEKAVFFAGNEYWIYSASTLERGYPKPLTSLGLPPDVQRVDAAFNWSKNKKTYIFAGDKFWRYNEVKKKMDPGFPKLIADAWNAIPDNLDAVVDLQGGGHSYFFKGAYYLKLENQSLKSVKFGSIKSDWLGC

[2] = target: T2, Polyunsaturated fatty acid 5-lipoxygenase (Homo sapiens) (UniProt P09917); experiment: Inhibition of human recombinant 5-lipoxygenase at 1 mM after 10 mins by fluorescence assay
T2 sequence (whole entry): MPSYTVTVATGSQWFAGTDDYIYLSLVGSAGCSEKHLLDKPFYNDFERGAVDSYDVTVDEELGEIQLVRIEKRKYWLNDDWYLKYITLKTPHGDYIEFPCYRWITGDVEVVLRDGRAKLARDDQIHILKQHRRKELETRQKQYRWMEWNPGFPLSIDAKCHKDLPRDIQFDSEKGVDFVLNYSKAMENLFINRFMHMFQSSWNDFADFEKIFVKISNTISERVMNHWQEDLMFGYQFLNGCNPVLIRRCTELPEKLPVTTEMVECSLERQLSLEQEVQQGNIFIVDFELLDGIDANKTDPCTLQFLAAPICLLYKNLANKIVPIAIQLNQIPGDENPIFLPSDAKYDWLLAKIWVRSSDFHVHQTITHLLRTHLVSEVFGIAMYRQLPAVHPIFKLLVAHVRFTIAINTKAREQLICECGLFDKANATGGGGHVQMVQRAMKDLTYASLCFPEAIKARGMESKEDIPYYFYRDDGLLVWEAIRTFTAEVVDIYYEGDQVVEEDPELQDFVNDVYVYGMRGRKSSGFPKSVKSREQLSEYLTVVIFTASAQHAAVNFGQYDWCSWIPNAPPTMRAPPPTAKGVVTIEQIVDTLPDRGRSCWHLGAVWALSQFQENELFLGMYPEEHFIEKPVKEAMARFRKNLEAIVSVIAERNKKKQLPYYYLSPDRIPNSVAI

[3] = target: T3, Interstitial collagenase (Homo sapiens) (UniProt P03956); conditions: at 1 mM;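 also: recombinant human enzyme, with inhibition measured after 30 min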
T3 sequence (whole entry): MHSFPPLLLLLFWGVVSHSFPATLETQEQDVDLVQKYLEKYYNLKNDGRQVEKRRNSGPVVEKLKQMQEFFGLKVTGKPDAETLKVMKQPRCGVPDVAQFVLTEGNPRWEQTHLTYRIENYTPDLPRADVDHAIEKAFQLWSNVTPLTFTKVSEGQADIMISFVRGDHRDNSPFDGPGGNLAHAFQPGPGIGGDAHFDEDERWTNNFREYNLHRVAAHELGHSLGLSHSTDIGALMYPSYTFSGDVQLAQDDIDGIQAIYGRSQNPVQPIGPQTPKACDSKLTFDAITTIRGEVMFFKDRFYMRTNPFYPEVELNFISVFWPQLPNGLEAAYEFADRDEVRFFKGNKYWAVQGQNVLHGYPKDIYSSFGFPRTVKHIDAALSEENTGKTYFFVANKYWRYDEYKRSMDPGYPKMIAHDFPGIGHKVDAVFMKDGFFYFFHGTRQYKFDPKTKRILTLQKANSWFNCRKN

[4] = target: T4, Nitric oxide synthase, inducible (Mus musculus) (UniProt P29477); conditions: at 1 mM;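 also: recombinant enzyme, activity read out colorimetrically after 40 min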
T4 sequence (whole entry): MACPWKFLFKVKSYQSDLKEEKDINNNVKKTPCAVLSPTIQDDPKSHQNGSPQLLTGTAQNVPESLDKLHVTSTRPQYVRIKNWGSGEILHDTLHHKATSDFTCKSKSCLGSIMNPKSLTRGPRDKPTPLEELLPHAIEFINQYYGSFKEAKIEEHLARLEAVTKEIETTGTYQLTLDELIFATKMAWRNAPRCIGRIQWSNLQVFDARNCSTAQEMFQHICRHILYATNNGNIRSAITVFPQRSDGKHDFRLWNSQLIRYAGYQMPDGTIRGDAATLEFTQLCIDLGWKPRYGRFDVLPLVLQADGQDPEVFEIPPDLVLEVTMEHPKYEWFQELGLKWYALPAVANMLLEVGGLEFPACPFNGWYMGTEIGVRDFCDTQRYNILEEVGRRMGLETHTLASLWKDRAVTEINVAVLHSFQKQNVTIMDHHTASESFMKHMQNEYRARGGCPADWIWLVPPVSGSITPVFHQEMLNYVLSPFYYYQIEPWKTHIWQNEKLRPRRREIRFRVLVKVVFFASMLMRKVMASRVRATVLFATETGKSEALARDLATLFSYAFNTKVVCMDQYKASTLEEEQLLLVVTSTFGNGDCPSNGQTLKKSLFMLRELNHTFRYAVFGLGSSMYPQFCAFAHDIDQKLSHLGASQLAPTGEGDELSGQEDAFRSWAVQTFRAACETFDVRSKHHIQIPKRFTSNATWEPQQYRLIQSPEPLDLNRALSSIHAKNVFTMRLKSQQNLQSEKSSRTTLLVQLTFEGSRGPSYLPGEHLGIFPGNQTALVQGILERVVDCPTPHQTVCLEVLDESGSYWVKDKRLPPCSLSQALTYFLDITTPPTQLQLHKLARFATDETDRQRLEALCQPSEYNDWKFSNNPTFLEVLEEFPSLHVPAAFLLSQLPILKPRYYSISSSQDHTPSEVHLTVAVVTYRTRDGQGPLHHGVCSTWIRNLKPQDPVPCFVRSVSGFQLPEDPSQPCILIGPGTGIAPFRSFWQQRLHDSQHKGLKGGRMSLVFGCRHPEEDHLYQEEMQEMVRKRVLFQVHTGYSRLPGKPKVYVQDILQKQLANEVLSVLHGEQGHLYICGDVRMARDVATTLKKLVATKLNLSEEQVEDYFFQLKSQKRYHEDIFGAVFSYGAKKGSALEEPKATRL

[5] = target: T5, Polyunsaturated fatty acid 5-lipoxygenase (Homo sapiens, UniProt P09917); experiment: Inhibition of human recombinant 5-lipoxygenase after 10 mins by fluorescence assay
T5 sequence (P09917 whole entry): T2 sequence (whole entry)

[6] = target: Matrix metalloproteinase-9 (Homo sapiens) (UniProt P14780); conditions: at 1 mM;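 also: recombinant human MMP9, activity read after 30 min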
Chain of Matrix metalloproteinase-9 (Homo sapiens) (P14780 whole entry): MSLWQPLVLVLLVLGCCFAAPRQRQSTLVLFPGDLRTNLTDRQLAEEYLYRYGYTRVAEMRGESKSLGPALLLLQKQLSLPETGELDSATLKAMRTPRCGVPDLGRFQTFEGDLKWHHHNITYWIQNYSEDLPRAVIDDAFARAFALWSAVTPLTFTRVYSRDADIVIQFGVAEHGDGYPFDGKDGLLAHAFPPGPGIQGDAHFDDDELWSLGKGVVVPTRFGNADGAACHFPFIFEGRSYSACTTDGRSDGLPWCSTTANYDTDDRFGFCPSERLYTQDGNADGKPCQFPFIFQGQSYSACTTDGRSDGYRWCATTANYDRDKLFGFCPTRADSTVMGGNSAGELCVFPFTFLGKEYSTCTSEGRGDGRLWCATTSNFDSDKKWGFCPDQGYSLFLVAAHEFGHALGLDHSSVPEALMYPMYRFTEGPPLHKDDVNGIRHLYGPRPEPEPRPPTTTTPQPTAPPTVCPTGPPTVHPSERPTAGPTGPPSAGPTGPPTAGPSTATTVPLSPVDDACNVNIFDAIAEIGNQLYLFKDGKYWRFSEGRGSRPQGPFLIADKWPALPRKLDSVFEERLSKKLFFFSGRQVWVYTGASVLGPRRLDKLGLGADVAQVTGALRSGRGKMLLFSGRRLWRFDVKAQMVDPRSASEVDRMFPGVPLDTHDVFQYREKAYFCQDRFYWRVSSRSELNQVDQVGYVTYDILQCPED

[7] = target: T6, Tyrosinase (Agaricus bisporus) (UniProt O42713); conditions: at 1 mM
T6 sequence (whole entry): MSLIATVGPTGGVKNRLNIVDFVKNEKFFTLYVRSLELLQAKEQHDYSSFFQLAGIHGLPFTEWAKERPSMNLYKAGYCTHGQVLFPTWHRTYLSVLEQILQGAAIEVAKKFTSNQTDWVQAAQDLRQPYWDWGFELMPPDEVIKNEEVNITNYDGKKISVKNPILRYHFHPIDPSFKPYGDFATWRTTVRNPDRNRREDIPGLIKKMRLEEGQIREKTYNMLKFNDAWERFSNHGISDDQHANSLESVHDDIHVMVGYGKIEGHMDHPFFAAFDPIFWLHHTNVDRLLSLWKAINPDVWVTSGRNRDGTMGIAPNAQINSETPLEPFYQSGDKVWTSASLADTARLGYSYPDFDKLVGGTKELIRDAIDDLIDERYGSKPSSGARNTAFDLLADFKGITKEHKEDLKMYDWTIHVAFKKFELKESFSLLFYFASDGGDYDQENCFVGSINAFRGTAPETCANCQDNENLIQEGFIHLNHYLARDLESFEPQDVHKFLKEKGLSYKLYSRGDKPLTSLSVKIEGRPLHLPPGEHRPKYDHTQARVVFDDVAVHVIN

[8] = target: Stromelysin-1 (Homo sapiens) (UniProt P08254); conditions: at 1 mM;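 also: recombinant enzyme, inhibition read after a 30 min incubation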
Chain of Stromelysin-1 (Homo sapiens) (P08254 100-477 limits assumed): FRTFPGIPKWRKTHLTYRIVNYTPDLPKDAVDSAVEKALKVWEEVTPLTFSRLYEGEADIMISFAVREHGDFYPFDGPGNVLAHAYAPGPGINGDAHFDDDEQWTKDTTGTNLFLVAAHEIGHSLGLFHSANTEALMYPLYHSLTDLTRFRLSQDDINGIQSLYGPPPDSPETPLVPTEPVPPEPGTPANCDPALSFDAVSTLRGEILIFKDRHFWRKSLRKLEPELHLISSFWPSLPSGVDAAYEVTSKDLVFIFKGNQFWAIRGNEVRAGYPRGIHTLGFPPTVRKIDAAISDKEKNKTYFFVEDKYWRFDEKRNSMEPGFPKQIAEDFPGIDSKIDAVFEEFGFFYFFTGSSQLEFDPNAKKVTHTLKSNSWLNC

[9] = target: Neutrophil collagenase (Homo sapiens) (UniProt P22894); conditions: at 1 mM;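 also: recombinant human MMP8 enzyme, percent inhibition read after 30 min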
Chain of Neutrophil collagenase (Homo sapiens) (P22894 101-467 limits assumed): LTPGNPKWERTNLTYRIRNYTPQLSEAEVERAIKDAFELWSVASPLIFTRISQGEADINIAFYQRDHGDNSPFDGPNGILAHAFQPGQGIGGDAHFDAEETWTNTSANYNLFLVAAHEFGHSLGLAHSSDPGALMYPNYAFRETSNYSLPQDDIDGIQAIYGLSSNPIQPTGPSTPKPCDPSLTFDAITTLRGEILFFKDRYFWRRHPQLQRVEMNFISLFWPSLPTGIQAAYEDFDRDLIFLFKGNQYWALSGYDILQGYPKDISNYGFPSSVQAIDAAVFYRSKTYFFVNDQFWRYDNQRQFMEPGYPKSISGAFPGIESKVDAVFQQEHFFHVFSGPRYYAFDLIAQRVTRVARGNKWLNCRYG

[10] = target: T7, Lethal factor (Bacillus anthracis) (UniProt P15917); conditions: at 1 mM
T7 sequence (whole entry): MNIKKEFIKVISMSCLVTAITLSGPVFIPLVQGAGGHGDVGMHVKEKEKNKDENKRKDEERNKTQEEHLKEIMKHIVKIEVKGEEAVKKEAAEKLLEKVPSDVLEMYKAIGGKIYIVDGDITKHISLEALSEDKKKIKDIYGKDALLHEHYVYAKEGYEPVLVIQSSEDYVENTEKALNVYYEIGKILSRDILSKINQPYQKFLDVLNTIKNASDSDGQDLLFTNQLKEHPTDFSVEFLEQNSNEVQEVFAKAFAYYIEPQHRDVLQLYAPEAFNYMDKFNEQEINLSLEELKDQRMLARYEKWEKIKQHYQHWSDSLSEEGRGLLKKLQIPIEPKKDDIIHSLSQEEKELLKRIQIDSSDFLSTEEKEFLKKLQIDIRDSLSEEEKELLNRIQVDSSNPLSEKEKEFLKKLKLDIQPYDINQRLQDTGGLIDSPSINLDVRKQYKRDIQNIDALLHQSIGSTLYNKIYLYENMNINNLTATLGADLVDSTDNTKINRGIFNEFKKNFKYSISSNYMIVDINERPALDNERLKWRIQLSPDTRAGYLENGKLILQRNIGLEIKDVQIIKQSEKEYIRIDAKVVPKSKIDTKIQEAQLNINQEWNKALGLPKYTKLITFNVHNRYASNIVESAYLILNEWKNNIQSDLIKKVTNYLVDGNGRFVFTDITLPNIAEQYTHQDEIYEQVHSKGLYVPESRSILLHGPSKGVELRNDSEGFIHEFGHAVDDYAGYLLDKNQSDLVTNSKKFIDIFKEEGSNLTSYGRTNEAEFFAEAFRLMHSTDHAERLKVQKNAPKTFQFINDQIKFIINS

Tyrosinase = target: T8, Tyrosinase (Agaricus bisporus, UniProt O42713); experiment: Inhibition of mushroom tyrosinase after 10 mins
T8 sequence (O42713 whole entry): T6 sequence (whole entry)

[11] = target: T1, 72 kDa type IV collagenase; experiment: Inhibition of human recombinant MMP2 after 30 mins
Procedure, shortened: (§1)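 Enzyme (1.16 U) preincubated 30 min at 37 °C with fragment in 50 mM HEPES, 10 mM CaCl2, 0.05% Brij-35, pH 7.5. Fluorogenic Mca peptide substrate (4 μM final) then added. Rate of fluorescence increase compared with no-inhibitor control (100%). Single-point 25 μM final for the 8-hydroxyquinoline sublibrary. IC50 fitted to dose-response curves from serial dilutions of DMSO stocks.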
Target sequence in this assay (P08253 whole entry): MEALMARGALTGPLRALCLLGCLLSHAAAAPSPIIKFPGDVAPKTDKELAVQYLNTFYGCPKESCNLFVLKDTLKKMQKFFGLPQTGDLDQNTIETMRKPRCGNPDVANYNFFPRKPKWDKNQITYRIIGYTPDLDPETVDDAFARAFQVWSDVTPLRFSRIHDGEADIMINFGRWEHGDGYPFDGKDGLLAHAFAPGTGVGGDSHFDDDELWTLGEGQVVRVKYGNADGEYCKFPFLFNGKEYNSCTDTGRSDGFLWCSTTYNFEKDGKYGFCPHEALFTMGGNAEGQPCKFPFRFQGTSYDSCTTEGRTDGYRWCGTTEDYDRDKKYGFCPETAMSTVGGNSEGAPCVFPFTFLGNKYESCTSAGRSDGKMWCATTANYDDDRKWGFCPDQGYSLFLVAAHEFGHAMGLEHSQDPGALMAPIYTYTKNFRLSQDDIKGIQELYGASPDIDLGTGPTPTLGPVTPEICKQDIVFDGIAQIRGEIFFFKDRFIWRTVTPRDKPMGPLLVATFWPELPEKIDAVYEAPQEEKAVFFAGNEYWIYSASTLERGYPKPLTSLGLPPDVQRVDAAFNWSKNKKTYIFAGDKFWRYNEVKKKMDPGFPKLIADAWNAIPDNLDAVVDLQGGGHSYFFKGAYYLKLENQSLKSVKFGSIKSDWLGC

[12] = target: T1, 72 kDa type IV collagenase; experiment: Inhibition of human recombinant MMP2 at 25 uM after 30 mins
Procedure, shortened: as §1
Target sequence in this assay (P08253 110-660 limits assumed): as the sequence (P08253 110-660 limits assumed) above

Lethal factor = target: T9, Lethal factor (Bacillus anthracis, UniProt P15917); experiment: Inhibition of recombinant anthrax lethal factor after 30 mins by fluorescence assay
T9 sequence (P15917 whole entry): T7 sequence (whole entry)

Row | SMILES | inhibition [1] [%] | inhibition [2] [%] | inhibition [3] [%] | inhibition [6] [%] | inhibition [8] [%] | inhibition [9] [%] | IC50 [11] [µM] | inhibition [12] [%] | also measured
1 | O=C(O)c1cc(O)ccc1O [GENTISIC ACID] | 0 | 86 | 13 | 40 | -3 | 1 |  |  | inhibition [4]: 24%; IC50 [5]: 75 µM; inhibition [7]: 96%
2 | Cc1occc(=S)c1O | 100 | 91 | 98 | 100 | 98 | 101 |  |  | inhibition [10]: 96%; IC50 (Tyrosinase): 3.8 µM; IC50 [5]: 11 µM; inhibition [7]: 102%
3 | O=S(=O)(Nc1ccc2cccnc2c1O)c1ccccc1 |  |  |  |  |  |  | 5.6 | > 65 | 
4 | Oc1coccc1=S | 100 | 94 | 99 | 100 | 98 | 102 | 76 |  | inhibition [10]: 101%; IC50 (Lethal factor): 204 µM; inhibition [7]: 97%
5 | O=S(=O)(Nc1ccc(O)c2ncccc12)c1ccccc1 |  |  |  |  |  |  | 8.8 | > 65 | 
6 | O=C(O)c1cccc(=O)[nH]1 |  |  |  |  |  |  |  |  | IC50 (Tyrosinase): 159 µM
7 | Oc1cccc2cccnc12 [OXYQUINOLINE] | 94 | 61 | 77 | 78 | 83 | 92 | 130 |  | inhibition [10]: 56%; inhibition [4]: 8%
8 | O=S(=O)(Nc1ccc2cccnc2c1O)c1cccs1 |  |  |  |  |  |  | 4.3 | > 65 | 
9 | O=S(=O)(Nc1ccc2cccnc2c1O)c1ccc(-c2ccccc2)cc1 |  |  |  |  |  |  | 3.9 | > 65 | 
10 | Nc1cccc(C(=O)O)c1O | 70 | 72 | 69 | 59 | 72 | 67 | 389 |  | inhibition [10]: 90%; inhibition [4]: 18%
11 | O=S(=O)(Nc1ccc(O)c2ncccc12)c1ccc(F)cc1 |  |  |  |  |  |  | 7.2 | > 65 | 
12 | O=S(=O)(Nc1ccc(O)c2ncccc12)c1cccs1 |  |  |  |  |  |  | 8.4 | > 65 | 
13 | O=S(=O)(Nc1ccc2cccnc2c1O)c1ccc(F)cc1 |  |  |  |  |  |  | 3 | > 65 | 
14 | O=S(=O)(Nc1ccc(O)c2ncccc12)c1ccc(-c2ccccc2)cc1 |  |  |  |  |  |  | 10.8 | > 65 | 
